Laboratory results from ChEMBL document CHEMBL6134796, “Development and Evaluation of Indole-Based Phospholipase D Inhibitors for Lung Cancer Immunotherapy” (J Med Chem, 2025).
Activity calls are given as the source filed them. No cut-off for these calls is given here.

Key:
[1] = Cytotoxicity against human HCC15 cells assessed as inhibition of cell growth incubated for 48 hrs by WST-1 assay; type: functional, cell-based; conditions: HCC15, 48 h
In short: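 WST-1 viability assay. Cells seeded at 5 × 10^3 per well and incubated 24 h at 37 °C, then exposed to drug for 48 h. Absorbance read at 450 nm, in triplicate. IC50 taken as the concentration giving 50% growth inhibition versus control.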

[2] = system: Lewis lung carcinoma cell line; assay: Antitumor activity against mouse Lewis lung carcinoma cell line allografted in male C57BL/6 mouse model assessed as recovery of spleen weight at 10 mg/kg, po measured every other day for 3 weeks; type: functional, organism-based
In short: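 Syngeneic model: 6-week-old male C57BL/6 mice given 3 × 10^5 LLC cells in 50 μL PBS subcutaneously in the flank. At day 7, mice were randomized to vehicle PO daily or 10 mg/kg PO every other day for 3 weeks. Caliper volume was taken every 2 days as ([…])/2, with tumor weight at end. Spleen size and weight were recorded. Ki67 and cleaved caspase-3 were scored by IHC (DAB, hematoxylin).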

A549 [3] = assay: Induction of apoptosis in human A549 cells measured up to 48 hrs in presence of gemcitabine by Annexin V-FITC and PI staining based flow cytometry analysis; type: functional, cell-based
In short: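 A549 cells given compound, gemcitabine, or both. Apoptosis assessed by PI staining, annexin V flow cytometry, cleaved PARP immunoblot, and caspase-3 activity. For caspase-3: drugs at 10 μM for 48 h, then 1 μM NucView 488 substrate for 30 min, with 1 μM Hoechst 33342, read by plate fluorescence.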

Mus musculus [4] = assay: In vivo inhibition of KRAS activation in male C57BL/6 mouse allografted with mouse Lewis lung carcinoma cell line assessed as decrease in ERK phosphorylation at 10 mg/kg, po; type: functional, organism-based
[5] = biological target: T1, Phospholipase D1 (Mus musculus) (UniProt Q9Z280); assay: In vivo inhibition of PLD1 in male C57BL/6 mouse allografted with mouse Lewis lung carcinoma cell line assessed as increase in CD80+ pro-inflammatory M1 macrophage population at 10 mg/kg, po by immunofluorescence analysis; type: functional, organism-based
T1 sequence (whole entry): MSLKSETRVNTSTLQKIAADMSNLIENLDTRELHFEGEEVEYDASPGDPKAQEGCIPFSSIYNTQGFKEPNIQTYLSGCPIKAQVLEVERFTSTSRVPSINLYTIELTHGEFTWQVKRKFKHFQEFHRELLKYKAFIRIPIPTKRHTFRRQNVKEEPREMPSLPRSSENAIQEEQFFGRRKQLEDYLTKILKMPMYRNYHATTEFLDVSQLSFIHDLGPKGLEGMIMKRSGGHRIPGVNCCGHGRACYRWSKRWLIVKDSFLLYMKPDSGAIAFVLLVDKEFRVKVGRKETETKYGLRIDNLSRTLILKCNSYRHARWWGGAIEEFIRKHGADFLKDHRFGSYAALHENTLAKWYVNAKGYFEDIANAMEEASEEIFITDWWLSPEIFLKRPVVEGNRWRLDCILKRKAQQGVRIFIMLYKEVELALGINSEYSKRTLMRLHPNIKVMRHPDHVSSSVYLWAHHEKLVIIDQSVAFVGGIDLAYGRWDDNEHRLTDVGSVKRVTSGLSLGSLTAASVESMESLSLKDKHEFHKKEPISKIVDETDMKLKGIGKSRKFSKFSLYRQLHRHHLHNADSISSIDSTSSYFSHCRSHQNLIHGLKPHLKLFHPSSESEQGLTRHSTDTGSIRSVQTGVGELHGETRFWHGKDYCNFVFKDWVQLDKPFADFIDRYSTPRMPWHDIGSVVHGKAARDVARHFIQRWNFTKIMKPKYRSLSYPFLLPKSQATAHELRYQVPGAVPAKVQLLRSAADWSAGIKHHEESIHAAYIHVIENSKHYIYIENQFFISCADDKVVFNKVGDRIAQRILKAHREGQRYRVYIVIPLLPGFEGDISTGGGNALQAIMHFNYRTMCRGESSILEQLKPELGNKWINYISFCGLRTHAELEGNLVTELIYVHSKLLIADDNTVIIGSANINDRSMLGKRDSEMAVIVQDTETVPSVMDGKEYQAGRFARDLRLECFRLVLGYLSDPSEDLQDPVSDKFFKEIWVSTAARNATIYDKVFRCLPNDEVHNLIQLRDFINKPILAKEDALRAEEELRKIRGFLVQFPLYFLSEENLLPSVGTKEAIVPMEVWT
In short: (§1)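 Same LLC syngeneic C57BL/6 model, 10 mg/kg PO every other day for 3 weeks. Tumor tissues were stained by immunofluorescence for CD80+ and CD163+ cells, CD8+ T cells, and CD4+/IL-17+ and Treg populations. Nuclei were counterstained with 1 μM Hoechst 33342 and imaged by confocal microscopy.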

[6] = biological target: Phospholipase D2 (Homo sapiens) (UniProt O14939); assay: Inhibition of PLD2 (unknown origin) overexpressed in human A549 cells; type: cell-based
In short: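 A549 cells transfected with wild-type PLD1, PLD1 mutants (L425A, F614A, F789A) or PLD2, then compound-treated. PLD activity measured as [3H]phosphatidylbutanol formed in the presence of 1-butanol after [3H]myristic acid labeling, expressed as % of total lipid cpm. At least three independent experiments.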

[7] = biological target: T1, Phospholipase D1 (Mus musculus); assay: In vivo inhibition of PLD1 in male C57BL/6 mouse allografted with mouse Lewis lung carcinoma cell line assessed as increase in CD4+ cell population at 10 mg/kg, po by immunofluorescence analysis; type: functional, organism-based; in short: as §1
[8] = system: Lewis lung carcinoma cell line; assay: Antitumor activity against mouse Lewis lung carcinoma cell line allografted in […] male C57BL/6 mouse model assessed as suppression of tumor formation at 10 mg/kg, po measured every other day for 3 weeks; type: functional, organism-based
[9] = Metabolic stability in human plasma assessed as parent compound remaining at 10 uM measured after 30 mins; type: ADME, cell-free; conditions: read-out: Stability
In short: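 Citrated human plasma spiked to final 10 μM, incubated at 37 °C for 0, 30 and 120 min; quenched with acetonitrile containing internal standard, vortexed, centrifuged at 4 °C; parent remaining quantified by LC-MS/MS in MRM mode on C18 column, formic acid water/acetonitrile gradient.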

A549 [10] = assay: Downregulation of CD47 expression in human A549 cells by flow cytometry analysis; type: functional, cell-based
In short: (§2)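 A549 cells treated with compound. Surface "don't eat-me" and "eat-me" markers measured by flow cytometry.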

[11] = biological target: T1, Phospholipase D1 (Mus musculus); assay: In vivo inhibition of PLD1 in male C57BL/6 mouse allografted with mouse Lewis lung carcinoma cell line assessed as reduction in PD-L1 expression at 10 mg/kg, po by immunofluorescence analysis; type: functional, organism-based
A549 [12] = assay: Downregulation of CD24 expression in human A549 cells by flow cytometry analysis; type: functional, cell-based; in short: as §2
A549 [13] = assay: Downregulation of PD-L1 expression in human A549 cells by flow cytometry analysis; type: functional, cell-based; in short: as §2
Mus musculus [14] = assay: In vivo inhibition of KRAS activation in male C57BL/6 mouse allografted with mouse Lewis lung carcinoma cell line assessed as decrease in RAS level at 10 mg/kg, po; type: functional, organism-based
A549 [15] = assay: Inhibition of cell invasion in human A549 cells measured after 24 hrs by crystal violet staining based light microscopic analysis; type: functional

Chain of Phospholipase D2 (Homo sapiens) (O14939 whole entry): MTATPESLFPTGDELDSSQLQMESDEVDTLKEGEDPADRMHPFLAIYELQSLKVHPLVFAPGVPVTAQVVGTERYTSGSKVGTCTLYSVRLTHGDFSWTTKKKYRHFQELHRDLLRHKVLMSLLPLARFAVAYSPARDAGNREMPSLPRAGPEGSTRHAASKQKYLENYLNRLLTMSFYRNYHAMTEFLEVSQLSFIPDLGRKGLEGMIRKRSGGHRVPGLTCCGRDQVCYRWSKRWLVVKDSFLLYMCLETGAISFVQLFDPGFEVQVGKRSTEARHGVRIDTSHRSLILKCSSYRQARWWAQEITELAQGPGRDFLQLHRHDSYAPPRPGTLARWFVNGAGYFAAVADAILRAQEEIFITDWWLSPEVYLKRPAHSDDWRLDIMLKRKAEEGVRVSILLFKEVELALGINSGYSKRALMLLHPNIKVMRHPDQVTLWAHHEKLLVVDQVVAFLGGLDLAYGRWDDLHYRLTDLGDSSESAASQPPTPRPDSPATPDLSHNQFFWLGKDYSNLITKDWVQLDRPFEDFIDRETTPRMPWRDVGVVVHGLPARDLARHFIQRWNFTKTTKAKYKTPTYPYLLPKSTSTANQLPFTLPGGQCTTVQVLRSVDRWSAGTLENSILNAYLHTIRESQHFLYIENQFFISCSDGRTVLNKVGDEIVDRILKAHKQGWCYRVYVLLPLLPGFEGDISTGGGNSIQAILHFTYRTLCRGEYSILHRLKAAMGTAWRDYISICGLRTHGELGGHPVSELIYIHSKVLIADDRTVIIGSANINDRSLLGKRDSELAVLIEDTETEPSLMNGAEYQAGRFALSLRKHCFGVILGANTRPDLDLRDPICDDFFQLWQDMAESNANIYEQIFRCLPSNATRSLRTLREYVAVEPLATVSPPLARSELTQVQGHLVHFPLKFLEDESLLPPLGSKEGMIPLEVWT

remaining at 0.5 h, 10 µM [9]: 97.4%
Compound: O=C(CCc1c[nH]c2ccccc12)Nc1cc(C(F)(F)F)cc(C(F)(F)F)c1
IC50 [1]: 21.4 µM
Activity [2]: Active
Activity (A549 [3]): Active
inhibition (Mus musculus [4]): Active
inhibition [5]: Active
inhibition [6]: inactive
inhibition [7]: Active
Activity [8]: Active
Activity (A549 [10]): Active
inhibition [11]: Active
Activity (A549 [12]): Active
Activity (A549 [13]): Active
inhibition (Mus musculus [14]): Active
inhibition (A549 [15]): Active
